Series [1] in a line: Inhibition of hedgehog signaling pathway in mouse NIH/3T3 cells after 48 hrs by Gli-luciferase reporter gene assay. The class given is cell-based. The settings on record: NIH3T3, 48 h. Put shortly:
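NIH3T3 cells stably carrying a Gli-luciferase reporter, kept in DMEM + 10% FBS with puromycin. Seeded at 2 × 10⁴ cells/well and cultured overnight at 37 °C, 5% CO₂. Compounds added as an 8-point series (0.05–300 nM) in medium with 0.5% FBS plus Sonic Hedgehog agonist 0.7 µg/mL, n = 4 wells per concentration, 48 h. […] Lysates read by dual-luciferase.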

Series [2] is described as follows: Cmax in Sprague-Dawley rat at 1 mg/kg, iv by LC/MS/MS analysis. Format: ADME, organism-based. More on the design: dose 1 mg/kg, route intravenous. As to conditions: in vivo. Put shortly:
(§1)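 Sprague-Dawley rats dosed iv at 1 mg/kg (n = 3). Blood samples were centrifuged at 4000 rpm for 5 min at 4 °C to give plasma. PK parameters were derived from plasma concentration-time data by noncompartmental analysis.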

The nature of series [3]: Mean residence time (0 to t) in Sprague-Dawley rat at 1 mg/kg, iv by LC/MS/MS analysis. Format: ADME, organism-based. Also noted: dose 1 mg/kg, route intravenous. As to conditions: in vivo. The method in brief:
as §1

Series [4] can be described thus: Elimination half life in Sprague-Dawley rat at 1 mg/kg, iv by LC/MS/MS analysis. Format: ADME, organism-based. More on the design: dose 1 mg/kg, route intravenous. As to conditions: in vivo, read-out: beta t1/2 (converted). The method in brief: as §1
The nature of series [5]: Clearance in Sprague-Dawley rat at 1 mg/kg, iv by LC/MS/MS analysis. The class given is ADME, organism-based. Also noted: dose 1 mg/kg, route intravenous. The settings on record: in vivo. The method in brief: as §1
Series [6] in a line: AUC in Sprague-Dawley rat at 1 mg/kg, iv by LC/MS/MS analysis. Format: ADME, organism-based. More on the design: dose 1 mg/kg, route intravenous. As to conditions: plasma. The method in brief:
as §1

The nature of series [7]: Apparent volume of distribution in Sprague-Dawley rat at 1 mg/kg, iv by LC/MS/MS analysis. The class given is ADME, organism-based. Also noted: dose 1 mg/kg, route intravenous. The settings on record: in vivo, read-out: Vz. The method in brief: as §1

Usually IC50 stands for the concentration at which inhibition is half-maximal. Regarding `Cc1cccc(C)c1NC(=O)c1ccc(Nc2nc(C)c(C)c(-c3ccc(OC(F)(F)F)cc3)n2)cc1`, it took 1.6 nM to reach half-maximal inhibition in series [1] (IC50).

Molecule `Cc1cc(-c2ccc(OC(F)(F)F)cc2)nc(Nc2ccc(C(=O)Nc3c(C)cccc3C)cc2)n1` gave an IC50 in series [1] of 1.4 nM.

Turning to `CCCc1cc(-c2ccc(OC(F)(F)F)cc2)nc(Nc2ccc(C(=O)Nc3c(C)cccc3C)cc2)n1`, half-maximal inhibition in series [1] (IC50) was put at 0.8 nM.

In series [1], `CCc1cnc(Nc2ccc(C(=O)Nc3c(C)cccc3C)cc2)nc1-c1ccc(OC(F)(F)F)cc1` registered an IC50 of 5.3 nM.

In series [1], `Cc1ccc(CN2CCCCC2)cc1NC(=O)c1ccc(Nc2nc(-c3cnn(C)c3)c3cccn3n2)cc1` yielded an IC50 of 11.1 nM. This IC50 is about 2.1-fold higher than that of the molecule before.

In series [1], `Cc1ccc(CN2CCCC2)cc1NC(=O)c1ccc(Nc2nc(-c3cnn(C)c3)c3cccn3n2)cc1` showed an IC50 of 12.3 nM.

In series [1], `Cc1ccc(CN2CCOCC2)cc1NC(=O)c1ccc(Nc2nc(-c3ccccc3)c3cccn3n2)cc1` displayed an IC50 of 1.5 nM.

One may read the Cmax as the peak of the concentration-time curve. As a reminder, the MRT last is the average time that molecules of a dose stay in the body. For orientation: clearance means a measure of how efficiently the substance is removed, as volume per time. High values mean a high capacity for elimination, low ones a low capacity for elimination. The term AUC denotes the area under the concentration-time curve, a measure of exposure. High values mean more exposure, low ones less exposure. As for `Cc1ccc(CN2CCOCC2)cc1NC(=O)c1ccc(Nc2nc(-c3ccccn3)c3cccn3n2)cc1`, in series [2], the Cmax amounted to 637 ng/mL. Further, the MRT last in series [3] came to 1.64 h. In series [4], the half-life was 1.51 h. In series [5], this molecule showed a clearance of 22 mL/min/kg. Inhibition in series [1] was half-maximal at 0.97 nM (IC50). Besides, the AUC in series [6] came out at 764 ng·h/mL. In series [7], the Vd stood at 2.85 L/kg.

For `Cc1ccc(CN2CCOCC2)cc1NC(=O)c1ccc(Nc2nc(-c3cccnc3)c3cccn3n2)cc1`, in series [1], half-maximal inhibition (IC50) required 1.6 nM.

For the molecule `Cc1ccc(CN2CCOCC2)cc1NC(=O)c1ccc(Nc2nc(-c3ccc(OC(F)(F)F)cc3)c3cccn3n2)cn1`, the Cmax in series [2] is 4190 ng/mL. The molecule also came in with an MRT last in series [3] of 3.49 h. Moreover, in series [4], the half-life was 8.34 h. The same molecule had a clearance in series [5] of 8.38 mL/min/kg. For the same molecule, the IC50 in series [1] was determined as 1.1 nM. This molecule also came in with an AUC in series [6] of 1940 ng·h/mL. Besides, in series [7], the Vd stood at 5.97 L/kg.

As for `O=C(Nc1cccc(CN2CCOCC2)c1)c1ccc(Nc2nc(-c3ccc(OC(F)(F)F)cc3)c3cccn3n2)cn1`, in series [1], the IC50 came to 8.8 nM.

For the molecule `Cc1ccc(CN2CCOCC2)cc1NC(=O)c1ccc(Nc2nc(-c3ccccn3)c3cccn3n2)cn1`, half-maximal inhibition in series [1] (IC50) was put at 1.1 nM.

Molecule `Cc1ccc(CN2CCOCC2)cc1NC(=O)c1ccc(Nc2nc(-c3ccccn3)c3cccn3n2)c(F)c1` registered an IC50 in series [1] of 0.73 nM. This IC50 lies about 1.5-fold lower than the previous one.

Consider `Cc1ccc(CN2CCCCC2)cc1NC(=O)c1ccc(Nc2nc(-c3ccc(OC(F)(F)F)cc3)c3cccn3n2)cc1`, for which the IC50 in series [1] was 0.62 nM.

For the molecule `Cc1ccc(CN2CCCC2)cc1NC(=O)c1ccc(Nc2nc(-c3ccc(OC(F)(F)F)cc3)c3cccn3n2)cc1`, 1.7 nM corresponded to half-maximal inhibition in series [1] (IC50).

In turn, `Cc1ccc(CN2CCOCC2)cc1NC(=O)c1ccc(Nc2nc(-c3cnn(C)c3)c3cccn3n2)cc1` yielded a Cmax in series [2] of 1070 ng/mL. The molecule further returned an MRT last in series [3] of 1.31 h. For the same molecule, the half-life in series [4] was 1.23 h. Further, the clearance in series [5] is 21.1 mL/min/kg. The IC50 in series [1] was 1.2 nM. In series [6], this molecule came in with an AUC of 791 ng·h/mL. The Vd in series [7] is 2.19 L/kg.

For the molecule `Cc1ccc(CN2CCN(C)CC2)cc1NC(=O)c1ccc(Nc2nc(-c3cnn(C)c3)c3cccn3n2)cc1`, in series [1], the IC50 came to 7.5 nM.

The molecule `Cc1ccc(CN2CCN(C)CC2)cc1NC(=O)c1ccc(Nc2nc(-c3ccc(OC(F)(F)F)cc3)c3cccn3n2)cc1` gave an IC50 in series [1] of 1.7 nM.

In series [2], `Cc1cccc(C)c1NC(=O)c1ccc(Nc2nc(-c3ccc(OC(F)(F)F)cc3)c3cccn3n2)cc1` displayed a maximum concentration (Cmax) of 2440 ng/mL. In series [3], the MRT last worked out at 4.68 h. In addition, the half-life in series [4] is 15.2 h. The clearance in series [5] was 9.66 mL/min/kg. The IC50 in series [1] came to 1.6 nM. In addition, the AUC in series [6] came to 1430 ng·h/mL. The Vd in series [7] was 12.6 L/kg.

In turn, `Cc1ccc(CN2CCOCC2)cc1NC(=O)c1ccc(Nc2nc(-c3ccc(OC(F)(F)F)cc3)c3cccn3n2)cc1` showed a Cmax in series [2] of 2720 ng/mL. This molecule registered an MRT last in series [3] of 4.83 h. Besides, the half-life in series [4] was 8.86 h. Also, the clearance in series [5] was 6.9 mL/min/kg. Further, in series [1], 0.83 nM corresponded to half-maximal inhibition (IC50). Also, the AUC in series [6] amounted to 2230 ng·h/mL. The Vd in series [7] was found to be 5.23 L/kg.

Molecule `CS(=O)(=O)c1ccc(C(=O)Nc2ccc(Cl)c(-c3ccccn3)c2)c(Cl)c1` [VISMODEGIB] yielded a Cmax in series [2] of 1250 ng/mL. Moreover, the MRT last in series [3] worked out at 2.23 h. Moreover, the half-life in series [4] is 1.64 h. Further, the clearance in series [5] was 6.77 mL/min/kg. In series [1], half-maximal inhibition (IC50) was put at 7.2 nM. The same molecule yielded an AUC in series [6] of 2460 ng·h/mL.

The values are drawn from ChEMBL document CHEMBL3112570, “Design, synthesis, and evaluation of pyrrolo[2,1-f][1,2,4]triazine derivatives as novel hedgehog signaling pathway inhibitors” (Bioorg Med Chem, 2014).
